STEP block: inhibitors of human striatal-enriched phosphatase STEP. recombinant STEP, OMFP fluorogenic substrate, fluorescence. P54829. AID 588621. inhibition, % at 20 µM. 360,000 compounds, 0.25% hits;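 active means inhibition at 20 µM, scaled per plate between control wells, above about 37%, limit read from the data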;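 further: 0% = DMSO with enzyme and substrate and 100% = substrate only without enzyme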
Target sequence (P54829 whole entry, looked up): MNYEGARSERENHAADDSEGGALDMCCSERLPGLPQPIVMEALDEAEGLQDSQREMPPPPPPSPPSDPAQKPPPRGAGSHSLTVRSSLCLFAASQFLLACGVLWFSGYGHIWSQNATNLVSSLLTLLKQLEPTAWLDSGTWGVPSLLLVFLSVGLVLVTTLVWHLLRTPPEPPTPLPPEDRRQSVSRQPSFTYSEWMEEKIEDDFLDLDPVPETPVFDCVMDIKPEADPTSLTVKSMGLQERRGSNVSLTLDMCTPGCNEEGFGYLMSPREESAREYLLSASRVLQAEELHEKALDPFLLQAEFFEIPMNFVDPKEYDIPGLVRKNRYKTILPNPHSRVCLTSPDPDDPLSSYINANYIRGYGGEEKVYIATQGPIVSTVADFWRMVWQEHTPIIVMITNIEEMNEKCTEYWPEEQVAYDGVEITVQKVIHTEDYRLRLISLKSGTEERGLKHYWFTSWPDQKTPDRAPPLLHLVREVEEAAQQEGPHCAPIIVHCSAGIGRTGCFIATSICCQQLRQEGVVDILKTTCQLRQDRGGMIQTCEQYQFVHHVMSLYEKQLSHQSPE
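System: isolated STEP enzyme; schedule: 20 min enzyme reaction at room temperature, protected from light; medium: Bis-Tris buffer pH 6.0, 2.5 mM DTT, 0.005% Tween 20; signal: fluorescence, 480/540 nm; dosing: single compound dose of 20 µM, 1% DMSO final; also added: OMFP substrate, 25 µM final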
UBC9 SUMO inh: SUMOylation inhibition. inhibition, % at 35 µM. P63279. 290,000 compounds, 0.36% hits. HTRF SUMOylation assay, SAE1/SAE2 + UBC9, in vitro; in the data active means inhibition above about 50%, passing the limit was not always enough
LMPTP block: LMPTP (human) inhibition | inhibition, % at 20 µM | 360,000 compounds, 0.22% hits | AID 651560 | recombinant LMPTP-A, OMFP fluorogenic substrate, fluorescence intensity | P24666;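 active means compounds that cut the enzyme signal by at least half of the control window in the single-dose screen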;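 further: plate controls were DMSO wells with enzyme plus substrate for no effect and substrate without enzyme for full effect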
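Test system: LMPTP-A phosphatase enzyme; input: 0.625 nM LMPTP-A final; reagent: OMFP substrate, 400 µM final; compound dosing: 20 µM single dose, 3% DMSO; incubation: 50 min dark incubation at room temperature; measured by: endpoint fluorescence intensity from OMFP dephosphorylation; measure: % inhibition relative to no-enzyme and uninhibited control wells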
Scp1 inh: Scp-1 (human) phosphatase inhibition. Q9GZU7. Recombinant Scp1, phosphopeptide, malachite green phosphate absorbance. inhibition, % at 20 µM. 340,000 compounds, 0.88% hits;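 active means inhibition above about 50% at 20 µM, limit read from the data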;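 further: plate controls were DMSO wells with enzyme for no effect and wells lacking enzyme for full effect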
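Incubation: 45 min enzyme reaction at room temperature / System: truncated SCP-1 phosphatase (76-261aa) / Reagent: Phospho 17-mer peptide substrate / Buffer or medium: Acidic Tris acetate buffer with magnesium and detergent / Signal: absorbance at 630 nm / Doses: one concentration, 20 µM, with 1.0% DMSO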
DNMT1 inh: DNMT1 (human) enzyme inhibition | 360,000 compounds, 0.83% hits | inhibition (reported as % activation of signal), % at 10 µM | AID 588458 | DNMT1 molecular beacon, Hinp1I cleavage, fluorescence; in the data active means inhibition above about 50%
SUMO1-SIM PPI: SUMO1-SIM interaction modulation. P63165. SUMO1 binding to a labelled peptide, TR-FRET, 1 h. inhibition, % at 20 µM. 360,000 compounds, 0.33% hits; in the data active means inhibition above about 37%
Target sequence (P63165 whole entry, looked up): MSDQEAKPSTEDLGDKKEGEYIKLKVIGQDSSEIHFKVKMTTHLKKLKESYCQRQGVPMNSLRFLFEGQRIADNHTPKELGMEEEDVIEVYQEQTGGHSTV
Scp1 confirm: Scp-1 (human) inhibition, single-dose confirmed. inhibition, % at 20 µM. recombinant SCP-1 catalytic domain, phosphate release, malachite green absorbance. 2,500 compounds, 61% hits. shares compounds with Scp1 inh;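 further: plate controls were DMSO with enzyme for no effect and buffer wells lacking enzyme for full effect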
Scp-1 MG ctr: interferes with malachite green readout, flagging false Scp-1 hits; apparent inhibition (interference), % at 20 µM; shares compounds with Scp1 inh; Colorimetric interference counterscreen, malachite green absorbance 630 nm; 2,500 tested, under 10 active;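 further: compounds added after enzyme reaction finished so only phosphate colour detection is probed; plate controls were DMSO wells with completed Scp-1 reaction for no effect and substrate wells lacking enzyme for full effect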
Scp1 DSF: binds human Scp-1, shifting its melting temperature; thermal shift relative to vanadate control, % at 40 µM; AID 540329; Recombinant SCP1, Sypro Orange thermal shift Tm; 1,500 compounds, 25% hits; shares compounds with Scp1 inh;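 active means substances whose mean melting-temperature shift, as a percentage of the reference inhibitor's shift, reaches about 5.3%, limit read from the data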;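 further: 0% = Tm of DMSO wells and 100% = Tm with sodium orthovanadate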
* hit, by the source's call; x = not tested or not shown. A selection: hits, their analogues and other compounds. The true share with any hit is near 1.9%.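 How the source made its calls, unless noted: active means inhibition of at least 30% at 20 µM; inactive means the rest.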

SMILES	STEP block	UBC9 SUMO inh	LMPTP block	Scp1 inh	DNMT1 inh	SUMO1-SIM PPI	Scp1 confirm	Scp-1 MG ctr	Scp1 DSF
COCCNC(=O)C1(C)CCCN(C(=O)c2c(F)ccc(C)c2F)C1 (stereo not drawn)	0	x	0	x	2	3	x	x	x
Cc1cc(C)n2nc(C(=O)OCC(=O)c3cc(C)n(C)c3C)nc2n1	1	8	1	52*	26	0	58*	-15	-2
CCCCn1c(SCC(=O)NNC(=O)c2ccco2)nnc1-c1ccco1	-1	4	-2	-3	0	3	x	x	x
C[C@H](CO)N1C[C@H](C)[C@@H](CN(C)Cc2ccc(Oc3ccccc3)cc2)Oc2c(NS(=O)(=O)c3cn(C)cn3)cccc2C1=O	0	x	0	50*	-9	4	-5	-10	x
CN(CC1CCOCC1)C(=O)CC1C(=O)NCCN1Cc1cccc(F)c1 (stereo not drawn)	4	2	0	1	-5	-3	x	x	x
CC1CCCCN1S(=O)(=O)c1ccc(S(=O)(=O)N2CCN(C)CC2)cc1 (stereo not drawn)	3	15	-2	-8	4	20	x	x	x
CC1NC(=O)NC1CCCCCC(=O)Nc1ccc(F)c(Cl)c1 (stereo not drawn)	1	8	-1	0	-3	0	0	-7	x
CC(C)c1cccc(-c2ccc3c(c2)S(=O)(=O)c2cccc(C(=O)NCc4ccco4)c2C3=O)c1	2	x	2	68*	49	3	49*	0	11*
C=C(C)C(=O)N1CC2(CC(c3cccc(NC(=O)/C=C\C=C/C)c3)=NO2)C[C@H]1C(N)=O (stereo partly drawn)	4	14	-3	52*	-31	23	55*	-13	-11
Cc1cccc(C(=O)NC2CCN(C(=O)NCc3ccccc3)CC2)c1	0	19	0	75*	5	0	60*	-11	-3
Nc1cc(=O)[nH]c(SCC(=O)Nc2ncc(C(F)(F)F)cc2Cl)n1	-1	13	-1	-5	0	0	x	x	x
CC(C)[C@H](NS(=O)(=O)c1cccc(Cl)c1)C(=O)OCC(=O)NC(=O)CN1CCCC1=O	18	x	9	57*	38	6	42*	-12	-5
CCN(CC)CC(C)CNC(=O)C1(O)c2ccccc2NC(=O)N1c1ccc(Cl)c(Cl)c1 (stereo not drawn)	-3	5	-2	-10	2	-4	x	x	x
O=C(Nc1ccc2c(c1)C(=O)NC2=O)c1ccc(Cl)s1	22	16	5	85*	3	-7	-2	-15	x
CC1=NN(c2nc(-c3ccc(C)cc3)cs2)C(=O)C1N=Nc1ccccc1O (stereo not drawn)	2	22	2	58*	15	20	71*	-18	7.4*
CC(C)c1ccc(NC(=O)c2cc([N+](=O)[O-])ccc2N2CCOCC2)cc1	1	-3	1	55*	1	-18	-11	-13	x
O=[N+]([O-])c1cccc(-c2csc(N/N=C/c3cccc(O)c3)n2)c1	6	-32	5	72*	36	-8	51*	-13	19*
CC(C)C[C@@H](COCc1cccc(Cl)c1)N1CCN(C(=O)c2ccc(C(F)(F)F)cc2)CCC1=O	x	x	3	x	x	1	x	x	x
COc1ccc(OC)c(NC(=O)CSc2nnc(C3CCCCC3)n2-c2ccccc2)c1	-3	24	1	3	-4	2	x	x	x
O=C(CCc1nnc2ccc(NCc3ccco3)nn12)Nc1ccccn1	3	16	-1	59*	13	14	52*	-15	1
Cn1c(NC(=O)/C=C/c2ccccc2)cc(=O)n(C)c1=O	-1	-6	-2	-43	3	-26	-7	-9	x
Cc1ccc(S(=O)(=O)c2cc3c(=O)n4cccc(C)c4nc3n(Cc3ccncc3)c2=N)cc1	2	x	2	0	3	-6	x	x	x
NC(=S)N/N=C/c1coc2cc(Br)ccc2c1=O	1	19	0	-14	0	-1	x	x	x
O=S(=O)(c1ccc(S(=O)(=O)N(Cc2ccccc2)Cc2ccco2)cc1)N1CCCC1	-2	x	-1	0	17	1	x	x	x
O=C(Nc1ccc(S(=O)(=O)Nc2nccs2)cc1)c1nn(-c2ccccc2)ccc1=O	7	35	48	75*	43	10	71*	-16	6.8*
SMILES	STEP block	UBC9 SUMO inh	LMPTP block	Scp1 inh	DNMT1 inh	SUMO1-SIM PPI	Scp1 confirm	Scp-1 MG ctr	Scp1 DSF
CC(C)=CCc1cc(-c2oc3cc(O)cc(O)c3c(=O)c2O)ccc1O	7	x	16	45	-8	8	x	x	x
Cc1ccccc1NC(=O)COC(=O)c1ccccc1SCC(=O)N1CCCC1	-1	-3	-1	-5	-1	-6	x	x	x
Cn1cc(Cl)c(C(=O)Nc2nc3ccccc3s2)n1	1	12	-1	-8	-3	-3	x	x	x
O=C(O)c1ccc(COc2ccccc2C=C2C(=O)c3ccccc3C2=O)cc1	4	14	1	68*	0	19	69*	-14	8.2*
CC[C@H](C)NC(=O)c1ccc(Cn2c(=S)[nH]c3c([nH]c4ccc(OC)cc43)c2=O)cc1	2	13	-1	57*	44	11	43*	-4	-17
Cn1c(=O)c2c(ncn2CC(=O)N2CCN(S(=O)(=O)c3ccc(Cl)cc3)CC2)n(C)c1=O	-2	8	0	64*	1	2	-13	-13	x
CC(=O)Nc1ccc(C=NNc2ccc(S(=O)(=O)Nc3ccccc3C(=O)O)cc2[N+](=O)[O-])cc1	2	x	6	2	-15	19	x	x	x
Cc1ccc(C2=C(O)C(=O)C(c3ccc(C)cc3)=C(O)C2=O)cc1	6	x	11	-3	2	1	x	x	x
Cc1cc(N2CCOCC2)ccc1/C=C1\NC(=O)N(CC(=O)Nc2ccc(F)cc2)C1=O	0	14	1	1	-5	-14	x	x	x
C[C@H](CO)N1C[C@H](C)[C@@H](CN(C)Cc2ccc(C(=O)O)cc2)Oc2c(NS(=O)(=O)c3cn(C)cn3)cccc2C1=O	-2	x	-2	62*	6	3	5	-4	x
O=C(CSc1nc(-c2ccc(F)cc2)cs1)NC(=O)NCc1ccco1	6	11	7	74*	40	2	39*	-12	-12
CCc1nc2ccc(C(=O)Nc3ccc(OC)c(OC)c3)cn2c1N(CCC(C)C)CCN(C)C	-2	x	2	x	2	-5	x	x	x
O=C(N/N=C/C(Cl)=C/c1ccc([N+](=O)[O-])cc1)C(=O)Nc1ccc(C(=O)O)cc1	34	12	22	85*	46	3	62*	-16	-3
Cc1cc(Cl)c(S(=O)(=O)NC(C(=O)O)c2ccccc2)cc1OCC(N)=O (stereo not drawn)	2	5	-3	69*	6	1	44*	-17	18*

Bioassay records deposited in PubChem BioAssay by Sanford-Burnham Center for Chemical Genomics.
